The record followed here is ChEMBL document CHEMBL3616402, “A novel series of indazole-/indole-based glucagon receptor antagonists” (Bioorg Med Chem Lett, 2015).

Assay [1] addresses T1, Glucagon receptor (Homo sapiens, UniProt P47871). The experiment in a line: Antagonist activity against human glucagon receptor expressed in CHO cells assessed as reduction in glucagon-induced cAMP production. Type of assay: functional, cell-based. On the technique in general: cAMP levels reflect the balance of adenylyl cyclase and phosphodiesterase activity.
Assay [2] deals with T1, Glucagon receptor. The experiment in a line: Displacement of [125I]glucagon from human glucagon receptor expressed in CHO cell membranes. The method, boiled down:
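Binding: displacement of [125I]glucagon from human GCGR in membranes prepared from a CHO cell line stably expressing hGCGR; IC50 reported in nM.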
A general note: In a radioligand displacement assay an active substance lowers the binding of a labelled ligand.

T1 sequence (P47871 whole entry): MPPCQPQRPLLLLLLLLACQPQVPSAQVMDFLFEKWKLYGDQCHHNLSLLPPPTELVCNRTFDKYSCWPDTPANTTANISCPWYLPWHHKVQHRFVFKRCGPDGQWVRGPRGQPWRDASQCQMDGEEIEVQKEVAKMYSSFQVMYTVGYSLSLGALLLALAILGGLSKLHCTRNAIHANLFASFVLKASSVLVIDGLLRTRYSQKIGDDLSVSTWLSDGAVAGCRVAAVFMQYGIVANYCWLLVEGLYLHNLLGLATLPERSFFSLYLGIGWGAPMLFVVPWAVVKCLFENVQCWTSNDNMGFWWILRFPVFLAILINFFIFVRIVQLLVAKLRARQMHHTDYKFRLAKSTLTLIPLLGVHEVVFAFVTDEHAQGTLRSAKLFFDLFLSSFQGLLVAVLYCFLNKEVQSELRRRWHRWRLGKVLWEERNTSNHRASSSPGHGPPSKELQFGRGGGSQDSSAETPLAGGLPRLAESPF

As usually defined, the IC50 is the concentration needed to halve the response being measured. Turning to `CCCC(c1ccc(C(=O)NCCC(=O)O)cc1)n1nc(-c2cc(C(F)(F)F)ccc2OC)c2cc(-c3ccc(OC)cc3)ccc21` (centres undefined), the IC50 was found to be 26 nM in assay [1] and 10 nM in assay [2].

`CCCC(c1ccc(C(=O)NCCC(=O)O)cc1)n1nc(-c2cc(C(F)(F)F)ccc2OC)c2ccc(-c3ccc(C)cc3)cc21` (centres undefined): the IC50 in assay [1] is 5 nM; in assay [2] it was 2 nM.

Take `CCCCC(c1ccc(C(=O)NCCC(=O)O)cc1)n1nc(-c2cc(C(F)(F)F)ccc2OC)c2ccc(-c3cc(F)cc(Cl)c3)cc21` (centres undefined): the IC50 in assay [1] is 46 nM; in assay [2], 7 nM.

With `CCCC(c1ccc(C(=O)NCCC(=O)O)cc1)n1nc(-c2cc(C(F)(F)F)ccc2OC)c2cccc(-c3ccc(OC)cc3)c21` (centres undefined), the half-maximal inhibitory concentration (IC50) in assay [1] amounted to 2700 nM; in assay [2], 1700 nM.

For `CCC(c1ccc(C(=O)NCCC(=O)O)cc1)n1nc(-c2cc(C(F)(F)F)ccc2OC)c2ccc(-c3ccc(C)cc3)cc21` (centres undefined), the half-inhibitory concentration (IC50) in assay [1] was 21 nM; in assay [2], 4 nM.

In the case of `CC(c1ccc(C(=O)NCCC(=O)O)cc1)n1nc(-c2ccc(Cl)c(F)c2)c2ccc(-c3ccc(OC(F)(F)F)cc3)cc21` (centres undefined), the results for the IC50 in assay [1] and in assay [2] were 44 nM and 4 nM, respectively.

For the compound `COc1cncc(-c2nn(C(C)c3ccc(C(=O)NCCC(=O)O)cc3)c3cc(-c4ccc(OC(F)(F)F)cc4)ccc23)c1` (centres undefined), the results for the IC50 in assay [1] and in assay [2] were 100 nM and 50 nM, respectively.

`COc1ccc(C(F)(F)F)cc1-c1nn(Cc2ccc(C(=O)NCCC(=O)O)cc2)c2cc(-c3ccc(C)cc3)ccc12`: the results for the 50% inhibitory concentration (IC50) in assay [1] and in assay [2] were 140 nM and 39 nM, respectively.

For `COc1ccc(-c2nn(C(C)c3ccc(C(=O)NCCC(=O)O)cc3)c3cc(-c4ccc(OC(F)(F)F)cc4)ccc23)cn1` (centres undefined), the figures for the half-maximal inhibitory concentration (IC50) in assay [1] and in assay [2] were 65 nM and 26 nM, respectively.

Turning to `CC(c1ccc(C(=O)NCCC(=O)O)cc1)n1nc(-c2cc(C(F)(F)F)ccc2F)c2ccc(-c3ccc(OC(F)(F)F)cc3)cc21` (centres undefined), the values for the IC50 in assay [1] and in assay [2] were 120 nM and 5 nM, respectively.

Turning to `CCCCC(c1ccc(C(=O)NCCC(=O)O)cc1)n1nc(-c2cc(C(F)(F)F)ccc2OC)c2ccc(-c3ccc(OC)c(F)c3)cc21` (centres undefined), the IC50 in assay [1] stood at 18 nM; in assay [2], 1.5 nM.

Take `COc1cc(F)c(F)cc1-c1nn(C(C)c2ccc(C(=O)NCCC(=O)O)cc2)c2cc(-c3ccc(OC(F)(F)F)cc3)ccc12` (centres undefined): the results for the IC50 in assay [1] and in assay [2] were 37 nM and 4 nM, respectively.

On to `COc1ccncc1-c1nn(C(C)c2ccc(C(=O)NCCC(=O)O)cc2)c2cc(-c3ccc(OC(F)(F)F)cc3)ccc12` (centres undefined), for which the half-inhibitory concentration (IC50) in assay [1] worked out at 760 nM; in assay [2], 110 nM.

As to `COc1ccc(OC(F)(F)F)cc1-c1nn(C(C)c2ccc(C(=O)NCCC(=O)O)cc2)c2cc(-c3ccc(OC(F)(F)F)cc3)ccc12` (centres undefined), the half-maximal inhibitory concentration (IC50) is 11 nM in assay [1] and 7 nM in assay [2].

As for `CCCC(c1ccc(C(=O)NCCC(=O)O)cc1)n1cc(-c2cc(C(F)(F)F)ccc2OC)c2ccc(-c3ccc(OC(F)(F)F)cc3)nc21` (centres undefined), the 50% inhibitory concentration (IC50) stood at 360 nM in assay [1] and 12 nM in assay [2].

As to `CCCCC(c1ccc(C(=O)NCCC(=O)O)cc1)n1nc(-c2cc(C(F)(F)F)ccc2OC)c2ccc(-c3ccc(SC)cc3)cc21` (centres undefined), the half-inhibitory concentration (IC50) in assay [1] turned out to be 9 nM; in assay [2], 1.5 nM.

`CC(c1ccc(C(=O)NCCC(=O)O)cc1)n1nc(-c2ccc(C#N)cc2)c2ccc(-c3ccc(OC(F)(F)F)cc3)cc21` (centres undefined): the IC50 in assay [1] turned out to be 43 nM; in assay [2], 15 nM.

For `COc1nccc(-c2nn(C(C)c3ccc(C(=O)NCCC(=O)O)cc3)c3cc(-c4ccc(OC(F)(F)F)cc4)ccc23)n1` (centres undefined), the IC50 worked out at 84 nM in assay [1] and 35 nM in assay [2].

`CC(c1ccc(C(=O)NCCC(=O)O)cc1)n1nc(-c2cc(Cl)ccc2C(N)=O)c2ccc(-c3ccc(OC(F)(F)F)cc3)cc21` (centres undefined): the IC50 is 220 nM in assay [1] and 2 nM in assay [2].

In the case of `CCCCC(c1ccc(C(=O)NCCC(=O)O)cc1)n1nc(-c2cc(C(F)(F)F)ccc2OC)c2ccc(-c3ccc(OC)cc3Cl)cc21` (centres undefined), the 50% inhibitory concentration (IC50) amounted to 18 nM in assay [1] and 4 nM in assay [2].

`CC(c1ccc(C(=O)NCCC(=O)O)cc1)n1nc(-c2ccc(Cl)cc2Cl)c2ccc(-c3ccc(OC(F)(F)F)cc3)cc21` (centres undefined): the half-maximal inhibitory concentration (IC50) was determined as 41 nM in assay [1] and 8 nM in assay [2].

As for `CC(c1ccc(C(=O)NCCC(=O)O)cc1)n1nc(-c2cc(F)c(F)c(F)c2)c2ccc(-c3ccc(OC(F)(F)F)cc3)cc21` (centres undefined), the concentration for half-maximal inhibition (IC50) in assay [1] came to 20 nM; in assay [2] it was 6 nM.

Regarding `CC(c1ccc(C(=O)NCCC(=O)O)cc1)n1nc(-c2cc(F)cc(F)c2F)c2ccc(-c3ccc(OC(F)(F)F)cc3)cc21` (centres undefined), the results for the IC50 in assay [1] and in assay [2] were 52 nM and 7 nM, respectively.

In the case of `CCCC(c1ccc(C(=O)NCCC(=O)O)cc1)n1cc(-c2cc(C(F)(F)F)ccc2OC)c2ccc(-c3ccc(C)cc3)cc21` (racemic), the IC50 in assay [1] worked out at 48 nM; in assay [2], 4 nM.

For the compound `CC(c1ccc(C(=O)NCCC(=O)O)cc1)n1nc(-c2cc(F)ccc2Cl)c2ccc(-c3ccc(OC(F)(F)F)cc3)cc21` (centres undefined), the half-maximal inhibitory concentration (IC50) in assay [1] was 140 nM; in assay [2], 10 nM.

Consider `CCCCC(c1ccc(C(=O)NCCC(=O)O)cc1)n1nc(-c2cc(C(F)(F)F)ccc2OC)c2ccc(-c3cc(F)c(F)c(F)c3)cc21` (centres undefined), for which the IC50 in assay [1] is 26 nM; in assay [2], 3.5 nM.

Turning to `CCCC(c1ccc(C(=O)NCCC(=O)O)cc1)n1nc(-c2cc(C(F)(F)F)ccc2OC)c2cc(-c3ccc(C)cc3)ccc21` (centres undefined), the half-maximal inhibitory concentration (IC50) in assay [1] is 17 nM; in assay [2] it was 7 nM.

Consider `COc1ccc(C(F)(F)F)cc1-c1nn(C(c2ccc(C(=O)NCCC(=O)O)cc2)C(C)C)c2cc(-c3ccc(C)cc3)ccc12` (centres undefined), for which the concentration for half-maximal inhibition (IC50) in assay [1] came out at 69 nM; in assay [2], 4 nM.

Consider `CCCCC(c1ccc(C(=O)NCCC(=O)O)cc1)n1nc(-c2cc(C(F)(F)F)ccc2OC)c2ccc(-c3ccccc3)cc21` (centres undefined), for which the values for the IC50 in assay [1] and in assay [2] were 18 nM and 3 nM, respectively.

`COc1ccc(Cl)cc1-c1nn(C(C)c2ccc(C(=O)NCCC(=O)O)cc2)c2cc(-c3ccc(OC(F)(F)F)cc3)ccc12` (centres undefined): the 50% inhibitory concentration (IC50) in assay [1] stood at 36 nM; in assay [2] it was 3 nM.

Take `CCCC(c1ccc(C(=O)NCCC(=O)O)cc1)n1nc(-c2cc(C(F)(F)F)ccc2OC)c2ccc(-c3ccc(OC)cc3)cc21` (centres undefined): the half-maximal inhibitory concentration (IC50) in assay [1] came out at 11 nM; in assay [2], 4 nM.

In the case of `CC(c1ccc(C(=O)NCCC(=O)O)cc1)n1nc(-c2cc(Cl)cc(C(F)(F)F)c2)c2ccc(-c3ccc(OC(F)(F)F)cc3)cc21` (centres undefined), the half-inhibitory concentration (IC50) in assay [1] was 56 nM; in assay [2] it was 3 nM.

Regarding `CCCC(c1ccc(C(=O)NCCC(=O)O)cc1)n1cc(-c2cc(C(F)(F)F)ccc2OC)c2ccc(-c3ccc(OC)cc3)cc21` (racemic), the IC50 in assay [1] was found to be 130 nM; in assay [2] it was 8 nM.

For `COc1ncccc1-c1nn(C(C)c2ccc(C(=O)NCCC(=O)O)cc2)c2cc(-c3ccc(OC(F)(F)F)cc3)ccc12` (centres undefined), the half-maximal inhibitory concentration (IC50) in assay [1] worked out at 77 nM; in assay [2], 72 nM.

Consider `CCCCC(c1ccc(C(=O)NCCC(=O)O)cc1)n1nc(-c2cc(C(F)(F)F)ccc2OC)c2ccc(-c3ccc(C)s3)cc21` (centres undefined), for which the half-inhibitory concentration (IC50) in assay [1] is 18 nM; in assay [2], 4 nM.

On to `CCCC(c1ccc(C(=O)NCCC(=O)O)cc1)n1nc(-c2cc(C(F)(F)F)ccc2OC)c2cccc(-c3ccc(C)cc3)c21` (centres undefined), for which the values for the IC50 in assay [1] and in assay [2] were 3800 nM and 780 nM, respectively.

As to `CCCCC(c1ccc(C(=O)NCCC(=O)O)cc1)n1nc(-c2cc(C(F)(F)F)ccc2OC)c2ccc(-c3ccc(C(F)(F)F)cc3)cc21` (centres undefined), the IC50 in assay [1] turned out to be 14 nM; in assay [2], 1.6 nM.
